Results: ChEMBL document CHEMBL1649483, “Molecular analysis of the gyrA and gyrB quinolone resistance-determining regions of fluoroquinolone-resistant Clostridium difficile mutants selected in vitro” (2009)
≈ marks a conversion by molar mass, not a printed value.

Key:
Type in all cases: functional
[1] = tested on: Clostridioides difficile; experiment: Antimicrobial activity against Clostridium difficile C253E selected after 8 ug/ml of levofloxacin by Etest method
[2] = tested on: Clostridioides difficile; experiment: Antimicrobial activity against Clostridium difficile C253D selected after 8 ug/ml of levofloxacin by Etest method
[3] = tested on: Clostridioides difficile; experiment: Antimicrobial activity against Clostridium difficile CD5c harboring GyrB Ser416Ala mutant gene selected after 2 ug/ml of moxifloxacin by Etest method
[4] = tested on: Clostridioides difficile; experiment: Antimicrobial activity against Clostridium difficile A422d selected after 4 ug/ml of moxifloxacin by Etest method
How it was run: (§1)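 Stable in vitro-selected mutant tested for gatifloxacin susceptibility by Etest, per the manufacturer's instructions, with an 8 μg/ml breakpoint. For selection, the parent was grown in antibiotic-free brain heart infusion (BHI) for 24 h at 35°C under anaerobic conditions. […] Later steps used double the MIC. Stability was confirmed by three subcultures.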

[5] = tested on: Clostridioides difficile; experiment: Antimicrobial activity against Clostridium difficile 630F harboring GyrA Ala118Val mutant gene selected after 8 ug/ml of levofloxacin by Etest method; how it was run: as §1
[6] = tested on: Clostridioides difficile; experiment: Antimicrobial activity against Clostridium difficile A422h harboring GyrA Asp81Asn mutant gene selected after 8 ug/ml of moxifloxacin by Etest method; how it was run: as §1
[7] = tested on: Clostridioides difficile; experiment: Antimicrobial activity against Clostridium difficile BI2f harboring GyrB Arg447Lys and Asp426Asn mutant gene selected after 32 ug/ml of moxifloxacin by Etest method; how it was run: as §1
[8] = tested on: Clostridioides difficile; experiment: Antimicrobial activity against Clostridium difficile 630E harboring GyrA Ala118Val mutant gene selected after 8 ug/ml of levofloxacin by Etest method; how it was run: as §1
[9] = tested on: Clostridioides difficile; experiment: Antimicrobial activity against Clostridium difficile A422 expressing tcdA and tcdB gene by Etest method
How it was run: (§2)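 Parent clinical or nontoxigenic isolate tested for gatifloxacin susceptibility by Etest, run per the manufacturer's instructions; a fluoroquinolone breakpoint of 8 μg/ml was applied.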

[10] = tested on: Clostridioides difficile; experiment: Antimicrobial activity against Clostridium difficile A422I harboring GyrA Thr82Ile and GyrB Leu451Phe mutant genes selected after 8 ug/ml of levofloxacin by Etest method; how it was run: as §1
[11] = tested on: Clostridioides difficile; experiment: Antimicrobial activity against Clostridium difficile CD5i harboring GyrA Ala118Ser, Thr82Ala and GyrB Ser416Ala mutant genes selected after 8 ug/ml of moxifloxacin by Etest method
[12] = tested on: Clostridioides difficile; experiment: Antimicrobial activity against Clostridium difficile BI2 by Etest method; how it was run: as §2
[13] = tested on: Clostridioides difficile; experiment: Antimicrobial activity against Clostridium difficile A422E harboring GyrB Leu451Phe mutant gene selected after 8 ug/ml of levofloxacin by Etest method; how it was run: as §1
[14] = tested on: Clostridioides difficile; experiment: Antimicrobial activity against Clostridium difficile CD5 2-g harboring GyrA Ala118Ser, Thr82Ala and GyrB Ser416Ala mutant genes selected after 8 ug/ml of moxifloxacin by Etest method
[15] = tested on: Clostridioides difficile; experiment: Antimicrobial activity against Clostridium difficile A422e selected after 4 ug/ml of moxifloxacin by Etest method; how it was run: as §1
[16] = tested on: Clostridioides difficile; experiment: Antimicrobial activity against Clostridium difficile CD5 1-g harboring GyrA Ala92Glu and GyrB Ser416Ala mutant genes selected after 8 ug/ml of moxifloxacin by Etest method
[17] = tested on: Clostridioides difficile; experiment: Antimicrobial activity against Clostridium difficile A422c selected after 2 ug/ml of moxifloxacin by Etest method; how it was run: as §1
[18] = tested on: Clostridioides difficile; experiment: Antimicrobial activity against Clostridium difficile C253 expressing tcdA and tcdB gene by Etest method; how it was run: as §2
[19] = tested on: Clostridioides difficile; experiment: Antimicrobial activity against Clostridium difficile C253a selected after 2 ug/ml of moxifloxacin by agar dilution method
[20] = tested on: Clostridioides difficile; experiment: Antimicrobial activity against Clostridium difficile CD5h harboring GyrA Ala92Glu and GyrB Ser416Ala mutant genes selected after 8 ug/ml of moxifloxacin by agar dilution method
[21] = tested on: Clostridioides difficile; experiment: Antimicrobial activity against Clostridium difficile BI2f harboring GyrB Arg447Lys and Asp426Asn mutant gene selected after 32 ug/ml of moxifloxacin by agar dilution method
[22] = tested on: Clostridioides difficile; experiment: Antimicrobial activity against Clostridium difficile A422F harboring GyrB Leu451Phe mutant gene selected after 8 ug/ml of levofloxacin by agar dilution method
[23] = tested on: Clostridioides difficile; experiment: Antimicrobial activity against Clostridium difficile CD5 2-g harboring GyrA Ala118Ser, Thr82Ala and GyrB Ser416Ala mutant genes selected after 8 ug/ml of moxifloxacin by agar dilution method
[24] = tested on: Clostridioides difficile; experiment: Antimicrobial activity against Clostridium difficile BI2c harboring GyrB Arg447Lys mutant gene selected after 2 ug/ml of moxifloxacin by agar dilution method
[25] = tested on: Clostridioides difficile; experiment: Antimicrobial activity against Clostridium difficile A422D harboring GyrB Leu451Phe mutant gene selected after 8 ug/ml of levofloxacin by agar dilution method
[26] = tested on: Clostridioides difficile; experiment: Antimicrobial activity against Clostridium difficile A422C selected after 4 ug/ml of levofloxacin by agar dilution method
[27] = tested on: Clostridioides difficile; experiment: Antimicrobial activity against Clostridium difficile BI2F harboring GyrB Glu466Lys mutant gene selected after 8 ug/ml of levofloxacin by agar dilution method
[28] = tested on: Clostridioides difficile; experiment: Antimicrobial activity against Clostridium difficile A422A selected after 4 ug/ml of levofloxacin by agar dilution method
[29] = tested on: Clostridioides difficile; experiment: Antimicrobial activity against Clostridium difficile A422b selected after 2 ug/ml of moxifloxacin by agar dilution method
[30] = tested on: Clostridioides difficile; experiment: Antimicrobial activity against Clostridium difficile 630E harboring GyrA Ala118Val mutant gene selected after 8 ug/ml of levofloxacin by agar dilution method
[31] = tested on: Clostridioides difficile; experiment: Antimicrobial activity against Clostridium difficile CD5C harboring GyrB Ser416Ala mutant gene selected after 4 ug/ml of levofloxacin by agar dilution method
[32] = tested on: Clostridioides difficile; experiment: Antimicrobial activity against Clostridium difficile BI2E harboring GyrB Glu466Lys mutant gene selected after 8 ug/ml of levofloxacin by agar dilution method
[33] = tested on: Clostridioides difficile; experiment: Antimicrobial activity against Clostridium difficile CD5c harboring GyrB Ser416Ala mutant gene selected after 2 ug/ml of moxifloxacin by agar dilution method
[34] = tested on: Clostridioides difficile; experiment: Antimicrobial activity against Clostridium difficile BI2D harboring GyrB Glu466Lys mutant gene selected after 8 ug/ml of levofloxacin by agar dilution method
[35] = tested on: Clostridioides difficile; experiment: Antimicrobial activity against Clostridium difficile C253b selected after 2 ug/ml of moxifloxacin by agar dilution method
[36] = tested on: Clostridioides difficile; experiment: Antimicrobial activity against Clostridium difficile A422I harboring GyrA Thr82Ile and GyrB Leu451Phe mutant genes selected after 8 ug/ml of levofloxacin by agar dilution method
[37] = tested on: Clostridioides difficile; experiment: Antimicrobial activity against Clostridium difficile C253c selected after 2 ug/ml of moxifloxacin by agar dilution method
[38] = tested on: Clostridioides difficile; experiment: Antimicrobial activity against Clostridium difficile 630b selected after 2 ug/ml of moxifloxacin by agar dilution method
[39] = tested on: Clostridioides difficile; experiment: Antimicrobial activity against Clostridium difficile C253F selected after 8 ug/ml of levofloxacin by agar dilution method
[40] = tested on: Clostridioides difficile; experiment: Antimicrobial activity against Clostridium difficile BI2B selected after 4 ug/ml of levofloxacin by agar dilution method
[41] = tested on: Clostridioides difficile; experiment: Antimicrobial activity against Clostridium difficile 630 expressing tcdA and tcdB gene by agar dilution method

COc1c(N2CCNC(C)C2)c(F)cc2c(=O)c(C(=O)O)cn(C3CC3)c12 (stereo unspecified) [GATIFLOXACIN]
MIC [1]: 1 mg/L | MIC [2]: 1 mg/L | MIC [3]: 0.75 mg/L | MIC [4]: 1.5 mg/L | MIC [5]: 3 mg/L | MIC [6]: ≥ 32 mg/L | MIC [7]: 6 mg/L | MIC [8]: 3 mg/L | MIC [9]: 0.75 mg/L (≈ 2 µM) | MIC [10]: ≥ 32 mg/L | MIC [11]: 16 mg/L | MIC [12]: 0.75 mg/L (≈ 2 µM) | MIC [13]: 2 mg/L | MIC [14]: 16 mg/L | MIC [15]: 1.5 mg/L | MIC [16]: 3 mg/L | MIC [17]: 1.5 mg/L | MIC [18]: 0.5 mg/L (≈ 1.33 µM)

C[C@H]1COc2c(N3CCN(C)CC3)c(F)cc3c(=O)c(C(=O)O)cn1c23.C[C@H]1COc2c(N3CCN(C)CC3)c(F)cc3c(=O)c(C(=O)O)cn1c23.O [LEVOFLOXACIN]
MIC [19]: 4 mg/L | MIC [20]: 16 mg/L | MIC [21]: 64 mg/L | MIC [22]: 2 mg/L | MIC [23]: 64 mg/L | MIC [24]: 8 mg/L | MIC [25]: 2 mg/L | MIC [26]: 1 mg/L | MIC [27]: 16 mg/L | MIC [28]: 1 mg/L | MIC [29]: 4 mg/L | MIC [30]: 8 mg/L | MIC [31]: 1 mg/L | MIC [32]: 16 mg/L | MIC [33]: 2 mg/L | MIC [34]: 16 mg/L | MIC [35]: 4 mg/L | MIC [36]: 64 mg/L | MIC [37]: 4 mg/L | MIC [38]: 4 mg/L | MIC [39]: 2 mg/L | MIC [40]: 1 mg/L | MIC [41]: 2 mg/L
